Here are results for 1 compound from ChEMBL document CHEMBL3871269, “Conjugates of podophyllotoxin and norcantharidin as dual inhibitors of topoisomeraseⅡ and protein phosphatase 2A” (Eur J Med Chem, 2016).

Series [1] can be described thus: Octanol-water partition coefficient, log P of the compound. In kind it is physicochemical. The note with it: read-out: logP. The method, boiled down: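 Partition coefficient P = compound concentration in 1-octanol / compound concentration in water.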
For series [2], the system named is HepG2. The experiment in a line: Induction of cell cycle arrest in human HepG2 cells assessed as increase in cyclin B1 expression at 0.5 to 1 uM measured after 24 hrs by western blot method. The format is functional, cell-based. An outline of the steps:
(§1)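 HepG2 cells grown 24 h in flasks, then treated with 0, 0.5 or 1 μM for 24 h. Lysis in Tris/NP-40/SDS buffer with protease inhibitors; Bradford protein assay. 30 μg protein on 10% or 12% SDS-PAGE, PVDF transfer, milk block 2 h. Cyclin B1 or cdc2 antibodies (1:500–1:1000) overnight at 4 °C, then secondary. β-actin loading control.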
On the technique in general: Immunoblotting shows a protein as a band on a membrane.

The subject of series [3] is HepG2. The experiment in a line: Inhibition of PP2A in human HepG2 cells assessed as residual activity by measuring phosphopeptide substrate level at 2 uM using RRAT(pT)VA as substrate preincubated for 24 hrs followed by substrate addition measured after 30 mins by molybdate dye based assay relative to control. In kind it is cell-based. The method, boiled down:
(§2)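 HepG2 cells treated 24 h in six-well plates, lysed, endogenous phosphate removed. Lysate incubated 30 min at 37 °C with phosphopeptide RRAT(pT)VA (5 μL of 1 mM). Stopped with molybdate dye mix; A600 after 15 min. Activity from phosphate standard curve, expressed relative to untreated control; mean ± SD.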

The test system of series [4] is HepG2. The experiment in a line: Induction of cell cycle arrest in human HepG2 cells assessed as increase in cyclin B1 expression measured after 24 hrs by western blot method. In kind it is functional, cell-based. An outline of the steps: as §1
Series [5] can be described thus: Cytotoxicity against human HCT8 cells measured after 48 hrs by MTT assay. In kind it is functional, cell-based. The note with it: HCT-8, 48 h. An outline of the steps:
(§3)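 MTT growth assay; cells seeded at 5×10³/well in RPMI1640 with 10% heat-inactivated FBS, attached 4–6 h, then exposed to five concentrations (0.01–100 μM, compounds dissolved in saline) for 48 h at 37 °C, 5% CO₂. MTT added for 4 h, formazan dissolved in DMSO, absorbance read at 490 nm. IC50 taken from log plot of percent of control versus concentration; means ± SD of triplicate experiments.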

For series [6], the system named is HepG2. Nature of the series: Induction of cell cycle arrest in human HepG2 cells assessed as accumulation at G2/M phase measured after 24 hrs by propidium iodide staining based flow cytometry. In kind it is functional. The method, boiled down: (§4)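 HepG2 cells exposed 24 h to 0, 0.5 or 1 μM. (1–5)×10⁵ cells harvested, PBS-washed, fixed in 70% ice-cold ethanol at least overnight. Stained 15 min in dark with 1% Triton X-100, 0.01% RNase, 0.05% PI. Cell-cycle distribution by flow cytometry.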
A general note: A flow cytometer gives signals particle by particle.

For series [7], the system named is HepG2. Nature of the series: Induction of cell cycle arrest in human HepG2 cells assessed as increase in cyclin cdc-2 expression measured after 24 hrs by western blot method. The format is functional, cell-based. The method, boiled down: as §1
The species named for series [8] is Bos taurus. Nature of the series: Binding affinity to calf thymus DNA at 1 uM at pH 7.2 measured after 5 mins by fluorescence spectroscopic method. An outline of the steps: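 CT DNA titrated (0–5 μM) into 1 μM compound in pH 7.2 PBS, equilibrated 5 min at 25 °C. Excitation at 318 nm, emission recorded over 280–400 nm. CT DNA samples in PBS at matching concentrations served as blanks.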

Series [9] deals with HepG2. Nature of the series: Induction of cell cycle arrest in human HepG2 cells assessed as accumulation at G2/M phase at 0.5 uM measured after 24 hrs by propidium iodide staining based flow cytometry (reference value: 9.4%). In kind it is functional.
The species entered for series [10] is Homo sapiens. The experiment in a line: Inhibition of human topoisomerase-2 catalytic activity assessed as reduction in pBR322 supercoiled DNA relaxation up to 100 uM measured after 60 mins by ethidium bromide staining agarose gel electrophoresis. The method, boiled down: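 Relaxation assay with supercoiled pBR322 (250 ng/μL) and topoisomerase II (4 units) in kit buffer, 20 μL, 60 min at 37 °C. Compound at 50 or 100 μM. Stopped with 10% SDS, proteinase K, chloroform/isoamyl alcohol extraction. Run on 1% agarose in TAE pH 8.0, ethidium bromide stained.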

Series [11] in a line: Inhibition of human RBC PP2A assessed as reduction in free phosphate ion release using Lys-Arg-pThr-Ile-Arg as substrate preincubated for 10 mins followed by substrate addition measured after 60 mins by malachite green method. An outline of the steps: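 Purified PP2A (0.6 mU/well) preincubated with inhibitor 10 min at 37 °C. Reaction started with 200 μM Lys-Arg-pThr-Ile-Arg in 50 mM Tris-HCl pH 7.0, 100 μM CaCl₂; 60 min at room temperature. Released phosphate read by malachite green at 650 nm after 10 min; enzyme-plus-buffer blanks. IC50 from dose–response; mean of three independent experiments in duplicate.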

Series [12] deals with HepG2. The experiment in a line: Inhibition of PP2A in human HepG2 cells assessed as reduction in phosphopeptide substrate level using RRAT(pT)VA as substrate preincubated for 24 hrs followed by substrate addition measured after 30 mins by molybdate dye based assay. The format is cell-based. The method, boiled down: as §2
A short description of series [13]: Cytotoxicity against human A549 cells measured after 48 hrs by MTT assay. In kind it is functional, cell-based. As to conditions: A549, 48 h. The method, boiled down: as §3
On the technique in general: Tetrazolium assays rely on reduction of a dye to a coloured formazan, in cell work by metabolically active cells.

Series [14] concerns HepG2. Nature of the series: Induction of cell cycle arrest in human HepG2 cells assessed as decrease in G1 phase by propidium iodide staining based flow cytometry. In kind it is functional. As to conditions: TDE = time-dependent effect. The method, boiled down: as §4
For series [15], the system named is HepG2. The experiment in a line: Inhibition of PP2A in human HepG2 cells assessed as residual activity by measuring phosphopeptide substrate level at 1 uM using RRAT(pT)VA as substrate preincubated for 24 hrs followed by substrate addition measured after 30 mins by molybdate dye based assay relative to control. The format is cell-based. An outline of the steps:
as §2

Series [16] can be described thus: Cytotoxicity against human HeLa cells measured after 48 hrs by MTT assay. In kind it is functional, cell-based. The method, boiled down:
as §3

Series [17] in a line: Cytotoxicity against human HepG2 cells measured after 48 hrs by MTT assay. The note with it: HepG2, 48 h. In kind it is functional, cell-based. The method, boiled down:
as §3

Series [18] deals with HepG2. Nature of the series: Inhibition of PP2A in human HepG2 cells assessed as residual activity by measuring phosphopeptide substrate level at 5 uM using RRAT(pT)VA as substrate preincubated for 24 hrs followed by substrate addition measured after 30 mins by molybdate dye based assay relative to control. In kind it is cell-based. The method, boiled down: as §2
For series [19], the system named is HepG2. The experiment in a line: Induction of cell cycle arrest in human HepG2 cells assessed as accumulation at G2/M phase at 1 uM measured after 24 hrs by propidium iodide staining based flow cytometry (reference value: 9.4%). In kind it is functional.
A short description of series [20]: Cytotoxicity against human WI38 cells measured after 48 hrs by MTT assay. The format is toxicity, cell-based, WI-38. An outline of the steps:
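MTT growth inhibition in WI-38 lung fibroblasts. Cells seeded at 5×10³/well in RPMI1640 with 10% heat-inactivated FBS, attached 4–6 h, then exposed 48 h at 37 °C, 5% CO₂ to five concentrations (0.01–100 μM, saline-dissolved). MTT 4 h, DMSO solubilisation, A490. IC50 from log plot of percent control vs concentration; triplicate, mean ± SD.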

The test system of series [21] is HepG2. Nature of the series: Induction of cell cycle arrest in human HepG2 cells assessed as decrease in G1 phase at 0.5 to 1 uM measured after 24 hrs by propidium iodide staining based flow cytometry. In kind it is functional. The method, boiled down:
as §4

The source made the active and inactive calls. The rule behind the calls is not given here.

As to `COc1cc([C@@H]2c3cc4c(cc3[C@@H](NC(=O)CCCN3C(=O)C5C6CCC(O6)C5C3=O)[C@H]3COC(=O)[C@H]23)OCO4)cc(OC)c1O` (stereo partly specified), the logP in [1] turned out to be 0.68. The outcome in series [2], in [8] and in series [21] was Active. The Activity is 32% in series [3]; “Dose-dependent effect” in series [4]; “Dose-dependent effect” in [6]; “Dose-dependent effect” in series [7]; 27.6% in series [9]; “Tde” in series [14]. For the same compound, the Activity is 73% in series [15], 27% in [18] and 58.6% in [19]. For the same compound, the IC50 in series [5] was 3.48 µM; in series [11], 0.49 µM; in series [13] it was 4.57 µM; in series [16], 4.33 µM; in series [17], below 0.01 µM. Further, the inhibition entry in series [10] is “Active”. Besides, the inhibition result in [12] is “Dose-dependent effect”. The IC50 at 48 h in series [20] is above 100 µM.

By logP is commonly meant a log measure of how a compound divides between an organic and an aqueous phase. As usually defined, the IC50 is the concentration needed to halve the response being measured.
